Source: ChEMBL document CHEMBL1158482, “Dopamine D2, D3, and D4 selective phenylpiperazines as molecular probes to explore the origins of subtype specific receptor binding” (J Med Chem, 2009)

How the values were obtained:
Format in all cases: cell-based
HEK293 [1] = assay: Selectivity ratio of Ki for human cloned dopamine D3 receptor V2.61F mutant to Ki for wild type human cloned dopamine D3 receptor expressed in HEK293 cells
How it was run: (§1)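 Wild-type or mutant receptor cDNA transiently transfected into HEK-293 cells, which were grown in MEM with 10% FBS at 37 °C and 5% CO2 and harvested 48 h after transfection. Membranes were homogenised and pelleted at 50000g. Competition against [3H]spiperone (0.1-0.7 nM final) used 20-200 μg/mL protein. Ki was derived from EC50, 2-18 independent experiments in triplicate. Ratios are mutant Ki over wild-type Ki.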

HEK293 [2] = assay: Selectivity ratio of Ki for human cloned dopamine D3 receptor V2.61F/FV3.28,3.29LM mutant to Ki for wild type human cloned dopamine D3 receptor expressed in HEK293 cells; how it was run: as §1
[3] = Displacement of [3H]spiperone from human cloned dopamine D2L receptor V2.61F/FV3.28,3.29LM mutant expressed in HEK293 cells
How it was run: (§2)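 Wild-type or mutant receptor cDNA transiently transfected into HEK-293 cells (CaHPO4 or TransIT-293), grown in MEM with 10% FBS at 37 °C, 5% CO2, harvested 48 h post-transfection. Membranes prepared by homogenization and spin at 50000g.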

D(3) dopamine receptor [4] = target: D(3) dopamine receptor (Homo sapiens, UniProt P35462, V87F); assay: Displacement of [3H]spiperone from human cloned dopamine D3 receptor V2.61F mutant expressed in HEK293 cells
CHO [5] = assay: Selectivity ratio of Ki for human cloned dopamine D2L receptor to Ki for human cloned dopamine D3 receptor expressed in CHO cells
[6] = Displacement of [3H]spiperone from human cloned dopamine D2L receptor V2.61F mutant expressed in HEK293 cells; how it was run: as §2
HEK293 [7] = assay: Selectivity ratio of Ki for human cloned dopamine D3 receptor FV3.28,3.29LM mutant to Ki for wild type human cloned dopamine D3 receptor expressed in HEK293 cells; how it was run: as §1
D(3) dopamine receptor [8] = target: D(3) dopamine receptor (Homo sapiens, UniProt P35462, F106L/V107M/V87F); assay: Displacement of [3H]spiperone from human cloned dopamine D3 receptor V2.61F/FV3.28,3.29LM mutant expressed in HEK293 cells
HEK293 [9] = assay: Selectivity ratio of Ki for human cloned dopamine D2L receptor V2.61F/FV3.28,3.29LM mutant to Ki for wild type human cloned dopamine D2L receptor expressed in HEK293 cells; how it was run: as §1
[10] = Displacement of [3H]spiperone from human cloned dopamine D2L receptor H6.55A mutant expressed in HEK293 cells; how it was run: as §2
HEK293 [11] = assay: Selectivity ratio of Ki for human cloned dopamine D2L receptor H6.55A mutant to Ki for wild type human cloned dopamine D2L receptor expressed in HEK293 cells; how it was run: as §1
D(3) dopamine receptor [12] = target: T1, D(3) dopamine receptor (Homo sapiens, UniProt P35462); assay: Displacement of [3H]spiperone from human cloned dopamine D3 receptor FV3.28,3.29LM mutant expressed in HEK293 cells
D(2) dopamine receptor [13] = target: T2, D(2) dopamine receptor (Homo sapiens, UniProt P14416); assay: Displacement of [3H]spiperone from wild type human cloned dopamine D2L receptor expressed in HEK293 cells
HEK293 [14] = assay: Selectivity ratio of Ki for human cloned dopamine D2L receptor FV3.28,3.29LM mutant to Ki for wild type human cloned dopamine D2L receptor expressed in HEK293 cells; how it was run: as §1
CHO [15] = assay: Selectivity ratio of Ki for human cloned dopamine D2L receptor to Ki for human cloned dopamine D4 receptor expressed in CHO cells
D(3) dopamine receptor [16] = target: T1, D(3) dopamine receptor; assay: Displacement of [3H]spiperone from wild type human cloned dopamine D3 receptor expressed in HEK293 cells
[17] = Displacement of [3H]spiperone from human cloned dopamine D2L receptor FV3.28,3.29LM mutant expressed in HEK293 cells; how it was run: as §2
D(2) dopamine receptor [18] = target: T2, D(2) dopamine receptor; assay: Displacement of [3H]spiperone from human cloned dopamine D2L receptor expressed in CHO cells
HEK293 [19] = assay: Selectivity ratio of Ki for human cloned dopamine D2L receptor V2.61F mutant to Ki for wild type human cloned dopamine D2L receptor expressed in HEK293 cells; how it was run: as §1
D(4) dopamine receptor [20] = target: T3, D(4) dopamine receptor (Homo sapiens, UniProt P21917); assay: Displacement of [3H]spiperone from human cloned dopamine D4 receptor expressed in CHO cells
T3 sequence (P21917 whole entry): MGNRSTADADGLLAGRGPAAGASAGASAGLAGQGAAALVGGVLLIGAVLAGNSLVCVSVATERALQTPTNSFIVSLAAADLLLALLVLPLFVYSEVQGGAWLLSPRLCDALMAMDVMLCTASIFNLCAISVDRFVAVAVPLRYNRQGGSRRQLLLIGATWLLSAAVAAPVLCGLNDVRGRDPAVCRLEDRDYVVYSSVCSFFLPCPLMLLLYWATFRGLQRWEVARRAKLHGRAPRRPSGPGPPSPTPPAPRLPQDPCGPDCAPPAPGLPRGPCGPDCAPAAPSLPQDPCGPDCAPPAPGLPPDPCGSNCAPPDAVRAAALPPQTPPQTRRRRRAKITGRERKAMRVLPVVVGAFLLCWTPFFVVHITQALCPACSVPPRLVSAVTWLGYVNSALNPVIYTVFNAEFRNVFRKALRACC
How it was run: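 Membranes from CHO cells stably expressing human D4 (Bmax 700-1800 fmol/mg). Curves fit by nonlinear regression, sigmoid model giving IC50 and slope; Ki ± SEM from 2-9 experiments in triplicate.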

D(3) dopamine receptor [21] = target: T1, D(3) dopamine receptor; assay: Displacement of [3H]spiperone from human cloned dopamine D3 receptor expressed in CHO cells
[22] = Displacement of [3H]spiperone from human cloned dopamine D2L receptor D3.32E mutant expressed in HEK293 cells; how it was run: as §2
HEK293 [23] = assay: Selectivity ratio of Ki for human cloned dopamine D2L receptor D3.32E mutant to Ki for wild type human cloned dopamine D2L receptor expressed in HEK293 cells; how it was run: as §1
D(3) dopamine receptor [24] = target: D(3) dopamine receptor (Homo sapiens, UniProt P35462, D110E); assay: Displacement of [3H]spiperone from human cloned dopamine D3 receptor D3.32E mutant expressed in HEK293 cells
HEK293 [25] = assay: Selectivity ratio of Ki for human cloned dopamine D3 receptor H6.55A mutant to Ki for wild type human cloned dopamine D3 receptor expressed in HEK293 cells; how it was run: as §1
HEK293 [26] = assay: Selectivity ratio of Ki for human cloned dopamine D3 receptor L2.64F mutant to Ki for wild type human cloned dopamine D3 receptor expressed in HEK293 cells; how it was run: as §1
HEK293 [27] = assay: Selectivity ratio of Ki for human cloned dopamine D3 receptor V180E/S182I mutant to Ki for wild type human cloned dopamine D3 receptor expressed in HEK293 cells; how it was run: as §1
D(4) dopamine receptor [28] = target: T3, D(4) dopamine receptor; assay: Displacement of [3H]spiperone from wild type human cloned dopamine D4 receptor expressed in HEK293 cells
D(3) dopamine receptor [29] = target: T1, D(3) dopamine receptor; assay: Displacement of [3H]spiperone from human cloned dopamine D3 receptor L2.64F mutant expressed in HEK293 cells
HEK293 [30] = assay: Selectivity ratio of Ki for human cloned dopamine D2L receptor E181V/I183S mutant to Ki for wild type human cloned dopamine D2L receptor expressed in HEK293 cells; how it was run: as §1
HEK293 [31] = assay: Selectivity ratio of Ki for human cloned dopamine D2L receptor L2.64F mutant to Ki for wild type human cloned dopamine D2L receptor expressed in HEK293 cells; how it was run: as §1
HEK293 [32] = assay: Selectivity ratio of Ki for human cloned dopamine D2L receptor H6.55F mutant to Ki for wild type human cloned dopamine D2L receptor expressed in HEK293 cells; how it was run: as §1
D(3) dopamine receptor [33] = target: D(3) dopamine receptor (Homo sapiens, UniProt P35462, H349A); assay: Displacement of [3H]spiperone from human cloned dopamine D3 receptor H6.55A mutant expressed in HEK293 cells
[34] = Displacement of [3H]spiperone from human cloned dopamine D2L receptor L2.64F mutant expressed in HEK293 cells; how it was run: as §2
D(3) dopamine receptor [35] = target: D(3) dopamine receptor (Homo sapiens, UniProt P35462, S182I/V180E); assay: Displacement of [3H]spiperone from human cloned dopamine D3 receptor V180E/S182I mutant expressed in HEK293 cells
D(2) dopamine receptor [36] = target: D(2) dopamine receptor (Homo sapiens, UniProt P14416, E181V/I183S); assay: Displacement of [3H]spiperone from human cloned dopamine D2L receptor E181V/I183S mutant expressed in HEK293 cells; how it was run: as §1
HEK293 [37] = assay: Selectivity ratio of Ki for human cloned dopamine D3 receptor D3.32E mutant to Ki for wild type human cloned dopamine D3 receptor expressed in HEK293 cells; how it was run: as §1
[38] = Displacement of [3H]spiperone from human cloned dopamine D2L receptor H6.55F mutant expressed in HEK293 cells; how it was run: as §2

T1 sequence (P35462 whole entry): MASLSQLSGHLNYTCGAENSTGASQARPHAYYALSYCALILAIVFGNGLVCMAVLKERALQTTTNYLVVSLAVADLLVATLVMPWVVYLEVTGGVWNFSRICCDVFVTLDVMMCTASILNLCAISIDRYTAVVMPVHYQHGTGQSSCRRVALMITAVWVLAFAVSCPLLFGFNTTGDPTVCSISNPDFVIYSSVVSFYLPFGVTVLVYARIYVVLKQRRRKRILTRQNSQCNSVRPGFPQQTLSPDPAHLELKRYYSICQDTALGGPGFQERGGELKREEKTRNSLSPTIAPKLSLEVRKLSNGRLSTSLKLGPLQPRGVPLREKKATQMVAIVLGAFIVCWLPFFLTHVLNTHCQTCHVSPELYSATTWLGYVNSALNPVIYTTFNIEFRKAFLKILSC
T2 sequence (P14416 whole entry): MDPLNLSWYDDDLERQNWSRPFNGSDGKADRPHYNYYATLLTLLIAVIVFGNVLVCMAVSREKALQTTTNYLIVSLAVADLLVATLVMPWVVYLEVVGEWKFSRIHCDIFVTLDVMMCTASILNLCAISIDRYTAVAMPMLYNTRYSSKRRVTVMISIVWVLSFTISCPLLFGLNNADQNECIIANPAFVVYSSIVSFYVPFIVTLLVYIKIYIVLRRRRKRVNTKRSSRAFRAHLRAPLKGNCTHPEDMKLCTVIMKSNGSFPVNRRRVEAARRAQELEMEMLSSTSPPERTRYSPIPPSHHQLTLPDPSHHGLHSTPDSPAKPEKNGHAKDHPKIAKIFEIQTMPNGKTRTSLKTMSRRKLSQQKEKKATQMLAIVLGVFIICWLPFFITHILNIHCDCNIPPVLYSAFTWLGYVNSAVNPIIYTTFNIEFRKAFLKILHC
Chain of D(3) dopamine receptor (Homo sapiens, UniProt P35462, F106L/V107M/V87F) (P35462 as listed by the source V87F/F106L/V107M): as the sequence (P35462 whole entry) above, with G9S, V87F, F106L, V107M counted along it
Chain of D(3) dopamine receptor (Homo sapiens, UniProt P35462, V87F) (P35462 as listed by the source V87F): as the sequence (P35462 whole entry) above, with G9S, V87F counted along it
Chain of D(2) dopamine receptor (Homo sapiens, UniProt P14416, E181V/I183S) (P14416 whole entry E181V/I183S): as the sequence (P14416 whole entry) above, with E181V, I183S counted along it
Chain of D(3) dopamine receptor (Homo sapiens, UniProt P35462, D110E) (P35462 as listed by the source D110E): as the sequence (P35462 whole entry) above, with G9S, D110E counted along it
Chain of D(3) dopamine receptor (Homo sapiens, UniProt P35462, H349A) (P35462 as listed by the source H349A): as the sequence (P35462 whole entry) above, with G9S, H349A counted along it
Chain of D(3) dopamine receptor (Homo sapiens, UniProt P35462, S182I/V180E) (P35462 as listed by the source V180E/S182I): as the sequence (P35462 whole entry) above, with G9S, V180E, S182I counted along it

| Ki (D(3) dopamine receptor [4]) [nM] | Ki (D(3) dopamine receptor [8]) [nM] | Ki (D(3) dopamine receptor [12]) [nM] | Ki (D(2) dopamine receptor [13]) [nM] | Ki (D(3) dopamine receptor [16]) [nM] | Structure (SMILES) | Ratio Ki (HEK293 [1]) | Ratio Ki (HEK293 [2]) | Ki [3] [nM] | Ratio Ki (CHO [5]) | Ki [6] [nM] | Ratio Ki (HEK293 [7]) | Ratio Ki (HEK293 [9]) | Ki [10] [nM] | Ratio Ki (HEK293 [11]) | Ratio Ki (HEK293 [14]) | Ratio Ki (CHO [15]) | Ki [17] [nM] | Ratio Ki (HEK293 [19]) | other results |
| --- | --- | --- | --- | --- | --- | --- | --- | --- | --- | --- | --- | --- | --- | --- | --- | --- | --- | --- | --- |
| 1900 | 1100 | 530 | 220 | 220 | Clc1ccc(N2CCN(CCCCCc3cc4ccccn4n3)CC2)cc1 | 8.8 | 5.1 | 470 | 0.43 | 740 | 2.4 | 2.1 | 170 | 0.74 | 4.9 | 3.5 | 1100 | 3.3 | Ki (D(2) dopamine receptor [18]): 160 nM; Ki (D(4) dopamine receptor [20]): 46 nM; Ki (D(3) dopamine receptor [21]): 370 nM |
| 9200 | 76 | 730 | 2300 | 8300 | Clc1ccc(N2CCN(Cc3cc4ccccn4n3)CC2)cc1 | 1.1 | 0.009 | 66 | 0.64 | 1200 | 0.09 | 0.03 | 320 | 0.14 | 0.13 | 1500 | 300 | 0.53 | Ki [22]: 5100 nM; Ratio Ki (HEK293 [23]): 2.2; Ki (D(3) dopamine receptor [24]): 12000 nM; Ratio Ki (HEK293 [25]): 0.005; Ratio Ki (HEK293 [26]): 0.19; Ratio Ki (HEK293 [27]): 0.31; Ki (D(4) dopamine receptor [28]): 6.8 nM; Ki (D(3) dopamine receptor [29]): 1600 nM; Ratio Ki (HEK293 [30]): 19; Ratio Ki (HEK293 [31]): 0.89; Ratio Ki (HEK293 [32]): 0.7; Ki (D(3) dopamine receptor [33]): 46 nM; Ki [34]: 2000 nM; Ki (D(3) dopamine receptor [35]): 2500 nM; Ki (D(2) dopamine receptor [36]): 47000 nM; Ratio Ki (HEK293 [37]): 1.4; Ki [38]: 1600 nM |
